Screens as filed in PubChem.
This is one part of a sample in which hits are shown more often than they occur.
XBP1 UPR activ: activators of adaptive arm of unfolded protein response (XBP1); CHO-XBP1 luciferase reporter, IRE1-XBP1 UPR activation, luminescence; percent of tunicamycin response, DMSO as zero; activation, % at 20 µM; 330,000 compounds, 0.33% hits; AID 463104;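 active = versus positive control, 20 µM dose yields 30% or more activation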;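 note: 100% = tunicamycin at 10 µg/mL and 0% = DMSO only wells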
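incubation = overnight seeding at 37 °C, 6 h compound treatment at 37 °C | assay system = CHO-XBP1 cells stably carrying IRE1-XBP1-driven luciferase reporter | input = 1000 cells per well | detection = luciferase luminescence | dosing = single point, 20 µM final compound, 1% DMSO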
CHOP inhibitor: inhibitors of CHOP induction in ER stress response. CHO-K1 CHOP-promoter luciferase, tunicamycin-induced, 15-18 h. inhibition, % at 10 µM. 220,000 compounds, 3.8% hits. AID 2732;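 active = compounds that reduced the stress-induced luciferase reporter signal by more than about 70% of percent inhibition, limit read from the data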;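 note: 0% = tunicamycin plus vehicle and 100% = wells without tunicamycin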
CHOP UPR activ: activators of apoptotic arm of unfolded protein response (CHOP); CHO-CHOP luciferase reporter, UPR activation, luminescence; percent of tunicamycin response over DMSO baseline; activation, % at 10 µM; 330,000 compounds, 0.34% hits; AID 449763;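 active = at 10 µM dose, activation of 40% or more, normalized to positive control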;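 note: 100% = tunicamycin at 10 µg/mL and 0% = DMSO alone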
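measured by = luciferase luminescence | assay system = CHO-CHOP cells, stable luciferase reporter of PERK-eIF2a-CHOP signalling | amount = 500 reporter cells seeded per well | timing = 6 h compound exposure at 37 °C after overnight seeding | controls = positive tunicamycin 10 µg/mL, negative DMSO alone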
Tb MetRS inh: Trypanosoma brucei MetRS inhibition. purified T. brucei MetRS, ATP depletion, Kinase-Glo luminescence. inhibition, % at 11.9 µM. 360,000 compounds, 0.4% hits. AID 624268;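 active = inhibition above a per-plate cutoff of the control wells' mean inhibition plus 3 SD, cut at about 5.5% in these data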;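 note: 0% = DMSO wells median and 100% = median of wells with control inhibitor compound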
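assay system = parasite MetRS enzyme | timing = 15 min preincubation, 2 h reaction, all 25 °C | evaluation = percent inhibition relative to median high and low control wells | medium = HEPES buffer containing pyrophosphatase, BSA, spermine, DTT | compound = single dose, 11.9 µM final nominal, 0.9% final DMSO | detection = Kinase-Glo luminescence, ATP depletion format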
V-ATPase pH: yeast V-ATPase proton transport regulation by pHLuorin. S. cerevisiae, pHLuorin cytosolic pH fluorescence. response, % at 10 µM. 350,000 compounds, 0.37% hits. AID 504577; in the data active = response mostly above about 7.3%, no sharp cut-off; inactive = mostly below about 5.4%; note: actives read high
V-ATPase pH SP: yeast V-ATPase proton transport regulation | response, % at 10 µM | shares compounds with V-ATPase pH | 980 compounds, 2% hits | S. cerevisiae pHLuorin cytosolic pH; in the data active = response above about 24%;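 note: plate controls were vehicle wells for no effect and positive control wells for full effect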
Starred values were filed as active, the others as inactive; x = no result given.

SMILES	XBP1 UPR activ	CHOP inhibitor	CHOP UPR activ	Tb MetRS inh	V-ATPase pH	V-ATPase pH SP
CCC(=O)N1CCN(c2nc3ccccc3s2)CC1	1	6	5	-1	-2	x
Cc1ccc(S(=O)(=O)N[C@@H](C)C(=O)OCC(=O)N2c3ccccc3NC(=O)C2(C)C)cc1	-1	x	-2	0	3	x
COC(=O)c1ccc2c(=O)[nH]c(CSc3nc(-c4ccc(F)cc4)cs3)nc2c1	0	10	0	-1	-3	x
O=C(CSc1nnc(-c2ccc(O)cc2)o1)N1CCOCC1	1	19	0	0	-1	x
COc1ccc(S(=O)(=O)NCC2CCCO2)cc1NC(=O)c1ccccc1 (stereo not drawn)	-5	x	-1	0	7.5*	-1
O=C(NC(=S)Nc1ccccn1)c1cncc(Br)c1	-1	-20	7	0	1	x
O=C(NCc1ccccc1CN1CCCC1)c1ccc(Cl)c(S(=O)(=O)N2CCCC2)c1	-1	x	0	-1	0	x
CCC1(c2ccc(Cl)cc2)NC(=O)N(CC(=O)NCc2ccc(F)cc2)C1=O (stereo not drawn)	18	x	0	0	4	x
COCOCCn1cc(CN2CCS(=O)(=O)N(Cc3ccc(-c4ccc(OC)c(OC)c4)cc3)C(C)C2=O)nn1 (stereo not drawn)	x	x	x	-1	1	x
CC(C(=O)Nc1ccc(C(=O)O)cc1)N1C(=O)c2ccccc2C1=O (stereo not drawn)	4	-39	-2	0	3	x
CCOC(=O)c1c(NC(=O)Cn2nnc3ccccc32)sc2c1CCC(C)C2 (stereo not drawn)	-3	49	0	0	-3	x
CNc1cncc(-c2ccc(OCCCN(C)C)nc2)n1	x	x	x	0	x	x
Cn1c(SCC(=O)NC(=O)Cc2ccccc2)nnc1-c1ccc(F)cc1	-2	x	-1	0	-3	x
Cc1cc(F)ccc1-c1cc(C(=O)NCc2cccs2)[nH]n1	x	x	x	0	x	x
OCC1(CCOc2ccccc2)CCN(Cc2cn[nH]c2-c2ccc(F)cc2)CC1	-2	5	1	0	1	x
COc1ccc(NS(=O)(=O)c2ccc(Br)cc2)cn1	-3	x	0	0	1	x
CCCNC(=O)CCCN1C(=O)c2ccccc2Sc2ncccc21	-1	x	-2	3	9.0*	5
Cc1c(CCOC(=O)C23CC4CC(CC(C4)C2)C3)sc[n+]1Cc1ccccc1	-2	-3	0	-1	3	x
CCOC(=O)c1ccc(NC(=S)NC(=O)COc2ccccc2)cc1	-3	51	1	-1	65*	-4
OCC#CCSc1nnc(-c2ccc(Br)cc2)o1	5	2	0	1	3	x
CCN(CCO)Cc1csc2ccc(C(C)(C)C)cc12	-3	26	-1	0	4	x
COC(=O)C1CCN(C2CN(Cc3ccc(C)cc3)S(=O)(=O)C2)CC1 (stereo not drawn)	x	x	x	-1	x	x
CSc1cccc(NC(=O)/C=C/c2ccccc2)c1	5	51	7	0	-5	x
Cc1nnc(SCC(=O)N2CCCCCC2)n(N)c1=O	-1	-6	0	-1	8.0*	-3
CCOc1ccccc1N(CC(=O)Nc1cccnc1)S(=O)(=O)c1ccc(C)cc1	-2	4	0	0	9.9*	6
SMILES	XBP1 UPR activ	CHOP inhibitor	CHOP UPR activ	Tb MetRS inh	V-ATPase pH	V-ATPase pH SP
O=C(O)c1ccc(/C=N/N2CCN(C3c4ccccc4-c4ccccc43)CC2)cc1	-2	56	1	-1	19*	46*
COc1nc(Cl)cn(-c2ccc(Cl)cc2)c1=O	-2	18	1	0	-3	-1
CCOC(=O)Cc1nc2ccccc2n(CC#N)c1=O	5	-4	1	0	1	-53
Cc1cc(NC(=O)CS(=O)(=O)Cc2ccccc2)no1	-3	10	-1	0	0	x
CCC(=O)N[C@@H]1C=C[C@@H](CC(=O)NCc2ccccc2F)O[C@@H]1CO	x	x	x	0	x	x
CNC(C)C(=O)NC(C(=O)NC(C)C(=O)Nc1cccc2ccccc12)C(C)C (stereo not drawn)	x	x	x	0	x	x
Cn1nc(C(=O)NCC(=O)Nc2ccc(F)c(F)c2)ccc1=O	x	x	x	0	0	x
CSc1nnc(-c2ccccc2)o1	1	2	2	-1	0	1
CS(=O)(=O)N1Cc2ccccc2CC1C(=O)OCC(=O)NCCc1ccc(S(N)(=O)=O)cc1 (stereo not drawn)	-4	x	-1	0	12*	1
CCOC(=O)C1CCN(C(=O)CN(c2cccc(C(F)(F)F)c2)S(C)(=O)=O)CC1	-2	35	2	-1	12*	1
O=C(Sc1nnc(-c2ccccc2)o1)N1c2ccccc2Sc2ccccc21	-4	-4	5	-1	-1	-2
COc1ccc(-c2cc(C(=O)OCC(=O)c3ccc(C)c([N+](=O)[O-])c3)c3ccccc3n2)cc1	-1	39	2	0	-1	x
O=C(O)c1cccc2c1C(=O)c1ccc(N3CCN(Cc4ccc5c(c4)OCO5)CC3)cc1S2(=O)=O	x	x	x	1	-3	x
C[C@H](CO)N1C[C@H](C)[C@@H](CN(C)S(=O)(=O)c2ccc(F)cc2)Oc2c(NC(=O)NC3CCCCC3)cccc2C1=O	-1	x	0	0	13*	0
CSc1nc2cc(S(=O)(=O)N3CCOCC3)ccc2s1	0	-12	0	0	19*	0
CCN(c1ccc(OC)cc1)S(=O)(=O)N1CCCC(C(=O)NCc2ccc(OC(C)C)cc2)C1 (stereo not drawn)	x	x	x	0	1	x
O=C(NCc1ccccc1)c1ccc(NC(=O)c2ccccc2F)cc1	0	x	0	0	2	x
COc1cccc(Cn2nnc(C(=O)Nc3cc(Cl)ccc3OC)c2N)c1	13	53	-2	0	-2	x
CCNC(=O)COC(=O)CCC(=O)c1ccc(F)cc1	0	20	3	0	1	1
O=C(O)/C(=C\c1cccs1)Sc1nnc(-c2ccc(F)cc2)o1	-3	-19	1	-1	0	2
COC(=O)COc1ccc(-c2ccc(F)cc2)cc1C=O	4	9	-1	0	6.2*	20
C/C(=N\Nc1nc(-c2ccccn2)nc2ccccc12)c1ccc(F)cc1	-4	46	12	0	-1	x
COC(=O)c1cc2nc(-c3ccc(C)cc3)cc(C(F)(F)F)n2n1	0	-24	-2	0	-3	x
O=c1cc(CCl)nc2sc3ccccc3n12	1	-77	3	1	13*	1
CCCCCCOC(=O)C[N+](C)(C)CCOC1CC2CCC1(C)C2(C)C (stereo not drawn)	24	58	-1	-1	12*	1
CCOCCc1nn2c(=O)cc(CSCC(=O)Nc3cc(C)cc(C)c3)nc2s1	-5	x	0	-1	-3	x
CCOc1ccc(NC(=O)CCC(=O)N/N=C(\C)c2cccs2)cc1	-5	x	0	1	8.8*	1
COc1cc(OC)c(NC(=O)c2sc3ncn(CC(=O)N4CCOCC4)c(=O)c3c2C)cc1Cl	1	x	2	0	6.4*	-12
